Assay [1] concerns PANC-1. In words: Induction of apoptotic cell death in human PANC-1 cells cultured in nutrient-deprived medium assessed as formation of apoptotic bodies at 5 uM measured after 24 hrs by Hoechst 33342 staining based phase-contrast digital microscopy. It is filed as functional. The procedure, abridged:
(§1)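 Cells (2 × 10^5) plated in 35 mm dishes, left 24 h to attach, washed twice with PBS, then given 5 μM in NDM for 24 h. Hoechst 33342 added directly to the medium for 5 min. Imaged in phase-contrast and fluorescence modes (20× objective).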

Assay [2] relates to PANC-1. Briefly: Inhibition of Akt/mTOR signaling pathway in human PANC-1 cells cultured in nutrient-deprived medium assessed as decrease in phosphorylated Akt level at S473 residue at 20 uM measured after 6 hrs by Western blot analysis relative to control. It is filed as cell-based. The procedure, abridged:
(§2)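 Western blot of PANC-1 cells exposed to compound at different concentrations for 6 h in NDM or DMEM. Probed for total and phosphorylated Akt and mTOR and for GβL. Band levels compared with untreated control cells in NDM.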

Assay [3] concerns PANC-1. Briefly: Inhibition of Akt/mTOR signaling pathway in human PANC-1 cells cultured in nutrient-deprived medium assessed as decrease in phosphorylated Akt level at S473 residue at 40 uM measured after 6 hrs by Western blot analysis relative to control. It is filed as cell-based. The procedure, abridged: as §2
The subject of assay [4] is PANC-1. In words: Inhibition of cell migration in human PANC1 cells assessed as wound length at 10 uM cultured in nutrient rich DMEM medium measured after 48 hrs by wound healing assay relative to T0. It is filed as functional. Also on record: scale not given: the % may be the effect or the level left. The procedure, abridged: (§3)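 PANC-1 monolayers (5 × 10^5 cells/well), attached 24 h, scratched about 600 μm with a pipet tip, washed with PBS. Exposed in DMEM to 0–10 μM for 48 h in triplicate. Wound length measured at 10 points on phase-contrast images and expressed relative to initial length at T0.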

Assay [5] has as its system PANC-1. In words: Inhibition of Akt/mTOR signaling pathway in human PANC-1 cells cultured in nutrient-deprived medium assessed as decrease in total mTOR level at 40 uM measured after 6 hrs by Western blot analysis relative to control. It is filed as cell-based. The procedure, abridged:
as §2

The subject of assay [6] is PANC-1. In words: Induction of apoptotic cell death in human PANC-1 cells cultured in nutrient-deprived medium assessed as chromatin fragmentation at 5 uM measured after 24 hrs by Hoechst 33342 staining based phase-contrast digital microscopy. The class given is functional. The procedure, abridged:
as §1

Assay [7] deals with PANC-1. Briefly: Induction of apoptosis in human PANC-1 cells assessed as inhibition of Bcl-2 after 6 hrs by Western blot analysis. The class given is functional, cell-based. Particulars: dose 2.5-40 µM. A digest of the protocol: (§4)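 PANC-1 cells in NDM or DMEM exposed to compound at different concentrations for 6 h, then immunoblotted for Bcl-2, Bcl-xL and caspase-3.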
The test system of assay [8] is PANC-1. In words: Induction of necrosis in human PANC-1 cells cultured in nutrient-deprived medium assessed as rupture of cell membrane at 5 uM measured after 24 hrs by ethidium bromide/acridine orange staining based phase contrast microscopy. The class given is functional. A digest of the protocol:
(§5)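 PANC-1 cells (2 × 10^5/well) attached in DMEM for 24 h, washed twice with PBS, then treated in NDM (1.25, 2.5, 5 μM; control in NDM alone) for 24 h. Stained with ethidium bromide/acridine orange and imaged in phase-contrast and red/green fluorescence modes (20× objective).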

The test system of assay [9] is PANC-1. In words: Inhibition of autophagy in human PANC-1 cells cultured in nutrient-deprived medium assessed as inhibition of Atg12 expression after 6 hrs by Western blot analysis. The class given is functional, cell-based. Particulars: dose 2.5-40 µM.
Assay [10] concerns PANC-1. In words: Inhibition of Akt/mTOR signaling pathway in human PANC-1 cells cultured in nutrient-deprived medium assessed as decrease in GbetaL level measured after 6 hrs by Western blot analysis. The class given is cell-based. Particulars: dose 2.5-40 µM. The procedure, abridged: as §2
Assay [11] has as its system PANC-1. In words: Inhibition of autophagy in human PANC-1 cells cultured in nutrient-deprived medium assessed as inhibition of Beclin-1 expression after 6 hrs by Western blot analysis. It is filed as functional, cell-based. Particulars: dose 2.5-40 µM.
In assay [12] the test system is PANC-1. Briefly: Inhibition of Akt/mTOR signaling pathway in human PANC-1 cells cultured in nutrient-deprived medium assessed as decrease in total Akt level measured after 6 hrs by Western blot analysis. Particulars: dose 2.5-40 µM. The class given is cell-based. A digest of the protocol:
as §2

In assay [13] the test system is PANC-1. In words: Anti-austerity activity against nutrient-deprived human PANC-1 cells assessed as cell death incubated for 24 hrs by WST-8 assay. It is filed as functional. A digest of the protocol: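 Human PANC-1 pancreatic cancer cells tested in parallel in nutrient-deprived medium (NDM) and in nutrient-rich DMEM. PC50 is the concentration that kills 50% of cells in NDM without toxicity in DMEM.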

Assay [14] has as its system PANC-1. In words: Inhibition of colony formation in human PANC-1 cells cultured in nutrient rich DMEM medium measured after 24 hrs by crystal violet staining based assay. It is filed as functional, cell-based. Particulars: dose 2.5-10 µM. A digest of the protocol: (§6)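 PANC-1 cells (5 × 10^2/well) attached in DMEM for 24 h, then exposed to 0, 2.5, 5 or 10 μM in DMEM for 24 h (triplicate). Washed, grown in fresh compound-free DMEM for 12 days, fixed in 4% formaldehyde and stained with crystal violet for 10 min. Colony area measured as a percentage of well area.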

Assay [15] concerns PANC-1. In words: Inhibition of colony formation in human PANC-1 cells at 5 uM cultured in nutrient rich DMEM medium measured after 24 hrs by crystal violet staining based assay relative to control. It is filed as functional. The procedure, abridged:
as §6

For assay [16], the system named is PANC-1. Briefly: Anticancer activity against human PANC-1 cells assessed as cell death at 10 uM measured after 13 hrs by digital cell imaging analysis. The class given is functional, cell-based. A digest of the protocol:
(§7)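 PANC-1 cells (3 × 10^6) in 35 mm dishes in nutrient-deprived medium (NDM), treated with 10 μM; kept in a stage-top incubator at 37 °C, 5% CO2. Phase-contrast images taken every 10 min for 24 h (145 frames, 20× objective). Untreated cells in NDM served as control.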

Assay [17] concerns PANC-1. In words: Induction of necrosis in human PANC-1 cells cultured in nutrient-deprived medium assessed as round cell morphology at 5 uM measured after 24 hrs by ethidium bromide/acridine orange staining based phase contrast microscopy. It is filed as functional. A digest of the protocol: as §5
Assay [18] deals with PANC-1. In words: Induction of apoptosis in human PANC-1 cells cultured in nutrient-deprived medium assessed as inhibition of caspase-3 measured after 6 hrs by Western blot analysis. The class given is functional, cell-based. Particulars: dose 2.5-40 µM. The procedure, abridged:
as §4

Assay [19] concerns PANC-1. In words: Anticancer activity against human PANC-1 cells assessed as induction of morphological changes at 10 uM measured after 7 hrs by digital cell imaging analysis. It is filed as functional, cell-based. The procedure, abridged:
as §7

Assay [20] has as its system PANC-1. In words: Inhibition of colony formation in human PANC-1 cells at 10 uM cultured in nutrient rich DMEM medium measured after 24 hrs by crystal violet staining based assay relative to control. It is filed as functional. A digest of the protocol:
as §6

Assay [21] deals with PANC-1. Briefly: Inhibition of Akt/mTOR signaling pathway in human PANC-1 cells cultured in nutrient-deprived medium assessed as decrease in total Akt level at 20 uM measured after 6 hrs by Western blot analysis relative to control. It is filed as cell-based. The procedure, abridged:
as §2

The test system of assay [22] is PANC-1. Briefly: Inhibition of cell migration in human PANC1 cells assessed as wound length at 5 uM cultured in nutrient rich DMEM medium measured after 48 hrs by wound healing assay relative to T0. It is filed as functional. More on the design: scale not given: the % may be the effect or the level left. A digest of the protocol:
as §3

Activity calls are given as the source filed them. The calls are words filed in the database; no cut-off is given here.

For the compound `COc1cc(OC)c(-c2ccc(O)c3c(OC)cc(C)cc23)c2c1C(C)=N[C@H](C)C2`, the outcome with PANC-1 [1] and in the assay on PANC-1 [6] was inactive. Besides, the inhibition in the assay with PANC-1 [2] was 65%; in the assay on PANC-1 [3] it was 99%; in the assay with PANC-1 [5], 100%; with PANC-1 [9], “Dose-dependent effect”; in the assay on PANC-1 [10], “Dose-dependent effect”; in the assay with PANC-1 [11] it was “Dose-dependent effect”. Moreover, the inhibition result was “Dose-dependent effect” in the assay with PANC-1 [12], “Dose-dependent effect” with PANC-1 [14] and 48% with PANC-1 [21]. Moreover, the values for the Activity in the assay with PANC-1 [4], with PANC-1 [13] and in the assay on PANC-1 [22] were 11%, “Dose-dependent effect” and 58%, respectively. The inhibition entry in the assay on PANC-1 [7] and with PANC-1 [18] was “Active” throughout. For the same compound, the outcome with PANC-1 [8], in the assay with PANC-1 [16], with PANC-1 [17] and in the assay with PANC-1 [19] was Active. Besides, in the assay on PANC-1 [13], the PC50 turned out to be 2.5 µM. Also, in the assay with PANC-1 [15], the inhibition at 5 µM came to 100%. For the same compound, 10 µM produced 100% inhibition with PANC-1 [20].

Values taken from ChEMBL document CHEMBL4680108, “Ancistrolikokine E, a 5,8'-Coupled Naphthylisoquinoline Alkaloid, Eliminates the Tolerance of Cancer Cells to Nutrition Starvation by Inhibition of the Akt/mTOR/Autophagy Signaling Pathway” (2018).
